According to ChEMBL document CHEMBL3351416, “Design, synthesis and biological evaluation of novel pyrenyl derivatives as anticancer agents” (Eur J Med Chem, 2015):
The source made the active and inactive calls. The rule behind the calls is not given here.

Assays:
[1] = test system: HepG2; test: Cytotoxicity against human HepG2 cells assessed as reduction in cell viability after 48 hrs by sulforhodamine B colorimetric assay; format: functional, cell-based; conditions: HepG2, 48 h
Procedure, shortened: (§1)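 Cell lines were kept at 37°C under 5% CO₂. HepG2, Hepa1-6, HeLa and MCF-7 were grown in DMEM with 10% FBS. Caco-2 was grown in DMEM with 20% FBS. HT-29 was grown in McCoy's medium with 10% FBS. The viability assay used 10-μM doxorubicin as positive control. Values marked * came from a single dose curve.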

[2] = Cytotoxicity against mouse Hepa1-6 cells assessed as reduction in cell viability after 48 hrs by sulforhodamine B colorimetric assay; format: functional, cell-based; conditions: Hepa1-6, 48 h; procedure, shortened: as §1
[3] = test system: HT-29; test: Cytotoxicity against human HT-29 cells assessed as reduction in cell viability after 48 hrs by sulforhodamine B colorimetric assay; format: functional, cell-based; conditions: HT-29, 48 h; procedure, shortened: as §1
[4] = test system: HeLa; test: Cytotoxicity against human HeLa cells assessed as reduction in cell viability after 48 hrs by sulforhodamine B colorimetric assay; format: functional, cell-based; procedure, shortened: as §1
[5] = test system: MCF7; test: Cytotoxicity against human MCF7 cells assessed as reduction in cell viability after 48 hrs by sulforhodamine B colorimetric assay; format: functional, cell-based; conditions: MCF7, 48 h; procedure, shortened: as §1
[6] = Cytotoxicity against human Caco2 cells assessed as reduction in cell viability after 48 hrs by sulforhodamine B colorimetric assay; format: functional, cell-based; conditions: Caco-2, 48 h; procedure, shortened: as §1
[7] = test system: Hepa1-6; test: Cytotoxicity against mouse Hepa1-6 cells assessed as reduction in cell viability at 50 uM after 48 hrs by sulforhodamine B colorimetric assay; format: functional, cell-based
Procedure, shortened: (§2)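 Primary mouse hepatocytes and Hepa1-6 cells were exposed to graded doses for 48 hrs. Viability was normalized to DMSO-treated cells. Hepa1-6 cells were grown in DMEM with 10% FBS at 37°C under 5% CO₂. 10-μM doxorubicin served as the cytotoxicity positive control.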

[8] = test system: Hepatocyte; test: Cytotoxicity against hepatocytes (unknown origin) assessed as reduction in cell viability at 50 uM after 48 hrs by sulforhodamine B colorimetric assay; format: cell-based; procedure, shortened: as §2
[9] = test system: Hepa1-6; test: Cytotoxicity against mouse Hepa1-6 cells assessed as reduction in cell viability at <5 uM after 48 hrs by sulforhodamine B colorimetric assay; format: functional, cell-based; procedure, shortened: as §2
[10] = test system: Hepatocyte; test: Cytotoxicity against hepatocytes (unknown origin) assessed as reduction in cell viability at <5 uM after 48 hrs by sulforhodamine B colorimetric assay; format: cell-based; procedure, shortened: as §2
[11] = test system: HeLa; test: Induction of apoptosis in human HeLa cells assessed as membrane blebbing at 2 uM after 12 hrs by microscopy; format: functional, cell-based
Procedure, shortened: (§3)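 HeLa cells were seeded at 1.5-2.0×10^5 cells/well and treated. Membrane blebbing and cell shrinkage were assessed by light microscopy after 8, 12 or 15 hrs.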

[12] = test system: HeLa; test: Induction of apoptosis in human HeLa cells assessed as membrane blebbing at 2 uM after 8 hrs by microscopy; format: functional, cell-based; conditions: in the assay text read “12 hrs” for “8 hrs”; procedure, shortened: as §3
[13] = test system: HeLa; test: Induction of apoptosis in human HeLa cells assessed as membrane blebbing at 2 uM after 15 hrs by microscopy; format: functional, cell-based; conditions: in the assay text read “12 hrs” for “15 hrs”; procedure, shortened: as §3
[14] = test system: HeLa; test: Induction of apoptosis in human HeLa cells assessed as PARP cleavage at <10 uM after 12 hrs by Western blotting; format: functional, cell-based
Procedure, shortened: (§4)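 HeLa cells were treated for 12 hrs and lysed in 0.5% SDS buffer (50 mM Tris pH 8.0, 1 mM DTT, phosphatase and protease inhibitors). Lysates were western blotted with anti-PARP for full-length and cleaved PARP. 1 μM staurosporine served as positive control.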

[15] = test system: HeLa; test: Induction of apoptosis in human HeLa cells assessed as PARP cleavage at 10 uM after 12 hrs by Western blotting; format: functional, cell-based; procedure, shortened: as §4
[16] = Drug localization in cytoplasmic membrane of human HepG2 cells at 30 uM for 3 hrs by epifluorescent microscopy; format: ADME, cell membranes; conditions: hepg2, 3 h
[17] = Drug localization in cytoplasmic membrane of human HepG2 cells at 30 uM for 3 hrs by BODIPY TR-labelling based confocal microsocopy; format: ADME, cell membranes; conditions: hepg2, 3 h
Procedure, shortened: (§5)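 Cells (200,000/well) were seeded on coverslips and incubated overnight at 37°C, then treated for 4 hrs (50 μM) or 3 hrs. They were rinsed with PBS/BSA and stained with 5 µM BODIPY TR-labeled sphingolipids for 30 min at 4°C. Cells were fixed in 4% paraformaldehyde, permeabilized with 0.2% Triton X-100, and examined by confocal microscopy using 1 µm Z-stacks.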

[18] = Drug localization in […] rich regions of cytoplasmic membrane of human HepG2 cells at 3 uM for 2 hrs by BODIPY TR-labeled sphingolipids detection based Western blotting; format: ADME, cell-based; conditions: hepg2, 2 h
Procedure, shortened: (§6)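 HepG2 cells (1x10^6/plate) were treated for 4 hrs at 5 μM or for 2 hrs at 3 μM, then stained with 5 μM BODIPY TR sphingolipids for 30 min at 4°C. Cells were lysed in PBS with 0.5% Brij-96, and lysates were normalized by BCA. Lysates were separated on a step OptiPrep gradient (2.5–30%) at 125,000 g for 12 hrs. Fractions were analysed for compound fluorescence and blotted for Thy-1, Lyn and GAPDH.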

[19] = Cytotoxicity against human SKOV3 cells assessed as reduction in cell viability after 48 hrs by sulforhodamine B colorimetric assay; format: functional, cell-based; conditions: SK-OV-3, 48 h
Procedure, shortened: (§7)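 SKOV3 cells and the retrovirally transduced subclone SKOV3-MDR1-M6/6, which overexpresses P-glycoprotein, were grown in BME with 10% FBS at 37°C under 5% CO₂. Cells were exposed to 0-25 μM for 48 hrs. Viability was read by SRB assay and a dose curve was plotted for each cell line. Paclitaxel served as the reference drug.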

[20] = Cytotoxicity against human SKOV3-MDR1-M6/6 cells assessed as reduction in cell viability after 48 hrs by sulforhodamine B colorimetric assay; format: functional, cell-based; conditions: SKOV3-MDR1-M6/6, 48 h; procedure, shortened: as §7
[21] = Cytotoxicity against human SKOV3-MDR1-M6/6 cells assessed as reduction in cell viability at 25 uM after 48 hrs by sulforhodamine B colorimetric assay; format: functional; procedure, shortened: as §7
[22] = test system: HepG2; test: Drug localization human HepG2 cells at 50 uM for 4 hrs by epifluorescent microscopy; format: ADME, cell-based; conditions: hepg2, 4 h
[23] = Drug localization in cytoplasmic membrane of human HepG2 cells at 50 uM for 4 hrs by BODIPY TR-labelling based confocal microsocopy; format: ADME, cell membranes; conditions: hepg2, 4 h; procedure, shortened: as §5
[24] = Drug localization in […] rich regions of cytoplasmic membrane of human HepG2 cells at 5 uM for 4 hrs by BODIPY TR-labeled sphingolipids detection based Western blotting; format: ADME, cell-based; conditions: hepg2, 4 h; procedure, shortened: as §6

Compound | IC50 [1] [µM] | IC50 [2] [µM] | IC50 [3] [µM] | IC50 [4] [µM] | IC50 [5] [µM] | IC50 [6] [µM] | IC50 [19] [µM] | also measured
CN1CCN(CCCCNc2cc3cccc4ccc5cccc2c5c43)CC1 | 2.4 | 1.1 | 4.8 | 4.1 | 2.6 | 7.23 | 5.5 | Activity [7]: Active; Activity [8]: Toxic; Activity [9]: Active; Activity [10]: Non-toxic; Activity [11]: Active; Activity [12]: Active; Activity [13]: Active; Activity [14]: inactive; Activity [15]: Active; Drug uptake [16]: Active; Drug uptake [17]: Active; Drug uptake [18]: Active; IC50 [20]: 6.2 µM
c1cc2ccc3cccc4c(NCCCCN5CCCCC5)cc(c1)c2c34 | 1.4 | 2.5 | 2.98 | 2.6 | 1.1 | – | 5 | Activity [7]: Active; Activity [8]: Toxic; Activity [9]: Active; Activity [10]: Non-toxic; Activity [11]: Active; Activity [12]: Active; Activity [13]: Active; Activity [14]: inactive; Activity [15]: Active; Drug uptake [16]: Active; Drug uptake [17]: Active; Drug uptake [18]: Active; IC50 [20]: 6.4 µM
O=C(CCCC(=O)N1CCCCC1)Nc1cc2cccc3ccc4cccc1c4c32 | – | > 30 | > 30 | > 30 | > 30 | – | – | –
c1cc2ccc3cccc4c(NCCCCCN5CCCCC5)cc(c1)c2c34 | 18.8 | 18.3 | 19.8 | 18.2 | 14.1 | – | – | –
CC(=O)O[C@H]1C(=O)[C@@]2(C)[C@H]([C@H](OC(=O)c3ccccc3)[C@]3(O)C[C@H](OC(=O)[C@H](O)[C@@H](NC(=O)c4ccccc4)c4ccccc4)C(C)=C1C3(C)C)[C@]1(OC(C)=O)CO[C@@H]1C[C@@H]2O [PACLITAXEL] | – | – | – | – | – | – | < 0.001 | Activity [21]: 40%
O=C(CCC(=O)N1CCCCC1)Nc1cc2cccc3ccc4cccc1c4c32 | > 30 | > 30 | – | > 30 | – | – | – | –
CN1CCN(C(=O)CCC(=O)Nc2cc3cccc4ccc5cccc2c5c43)CC1 | 16.9 | 14.8 | 19.3 | 16.8 | 14.1 | – | – | –
CC(C)COCNc1cc2cccc3ccc4cccc1c4c32 | 39.6 | 9.9 | 14 | 9.8 | – | > 50 | – | Drug uptake [22]: Active; Drug uptake [23]: Active; Drug uptake [24]: Active
CC(C)COC(=O)Nc1cc2cccc3ccc4cccc1c4c32 | 30.4 | 5.9 | 20.7 | 16.2 | – | 36.3 | – | –
